A selection: hits, their analogues and other compounds. The true share with any hit is near 1.4%.
CendR NRP1 mod: NRP-1/CendR interaction modulation | O14786 | FAM-RPARPAR peptide binding to NRP-1, fluorescence polarization | inhibition, % at 25 µM | 360,000 compounds, 0.85% hits;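 active = inhibition or corrected inhibition above about 18%, plus a signal ratio from 0.5 to 1.5, limit read from the data, passing the limit was not always enough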
Target sequence (O14786 whole entry, looked up): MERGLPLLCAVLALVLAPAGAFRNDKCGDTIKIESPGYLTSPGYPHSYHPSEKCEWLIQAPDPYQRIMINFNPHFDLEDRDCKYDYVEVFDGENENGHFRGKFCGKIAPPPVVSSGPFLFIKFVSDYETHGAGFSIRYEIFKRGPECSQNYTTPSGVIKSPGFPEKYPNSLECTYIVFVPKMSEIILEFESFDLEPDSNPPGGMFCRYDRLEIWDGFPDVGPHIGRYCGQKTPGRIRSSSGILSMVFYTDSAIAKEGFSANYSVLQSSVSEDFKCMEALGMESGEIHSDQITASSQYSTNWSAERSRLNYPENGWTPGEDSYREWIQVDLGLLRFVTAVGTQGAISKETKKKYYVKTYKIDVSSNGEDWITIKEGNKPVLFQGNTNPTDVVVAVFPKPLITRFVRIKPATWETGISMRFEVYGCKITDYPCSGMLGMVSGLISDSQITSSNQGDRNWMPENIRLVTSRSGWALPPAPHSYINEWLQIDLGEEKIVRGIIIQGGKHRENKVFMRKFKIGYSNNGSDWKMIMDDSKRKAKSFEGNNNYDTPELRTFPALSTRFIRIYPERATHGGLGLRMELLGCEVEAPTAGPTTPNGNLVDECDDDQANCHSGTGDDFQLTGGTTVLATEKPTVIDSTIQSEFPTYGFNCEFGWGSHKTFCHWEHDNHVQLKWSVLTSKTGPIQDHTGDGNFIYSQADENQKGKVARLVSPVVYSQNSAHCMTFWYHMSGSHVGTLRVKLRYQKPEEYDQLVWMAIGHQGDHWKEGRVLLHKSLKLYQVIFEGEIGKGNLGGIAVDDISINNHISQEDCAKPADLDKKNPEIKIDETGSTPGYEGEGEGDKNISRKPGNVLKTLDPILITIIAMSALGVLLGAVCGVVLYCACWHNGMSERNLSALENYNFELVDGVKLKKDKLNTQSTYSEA
hiPSC survival: hiPSC single-cell survival enhancement; ATPlite luminescence; 100% = ROCK inhibitor wells, 0% = DMSO; survival enhancement, % at 20 µM; 360,000 compounds, 0.044% hits; in the data active = survival enhancement above about 18%;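 also: cells exposed to compounds for 16 hours before the ATP read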
MT1-MMP act inh: inhibitors of human MT1-MMP activation. P50281. HT1080 RFP-PRO-GFP cells, GFP/RFP ratio fluorescence, overnight; percent of plate control window, DMSO zero. GFP/RFP ratio change, % at 20 µM. 360,000 compounds, 0.061% hits;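 active = GFP/RFP ratio change of at least 30% with cell ATP level not reduced by more than half and red fluorescence within 50% of control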
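Compound: 20 µM single dose, 1% DMSO / System: HT1080 RFP-PRO-GFP cells / Controls: DMSO and RFP-L50D-GFP cell wells / Read-out basis: GFP/RFP fluorescence ratio / Schedule: overnight compound exposure at 37 °C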
SKN-1 inh: inhibitors of C. elegans SKN-1; C. elegans VP596 Pgst-4::GFP/RFP ratio, acrylamide-induced, 24 h; inhibition, % at 21.8 µM; 360,000 compounds, 0.49% hits;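 active = interference check ratio from 0.5 to 1.5 plus GFP to RFP signal ratio inhibition reaching or exceeding a fixed threshold, cut at about 30% in these data, passing the limit was not always enough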
* = called active by the depositor; . = no result given.

SMILES	CendR NRP1 mod	hiPSC survival	MT1-MMP act inh	SKN-1 inh
CC1(C)CC(=O)c2c(oc3ccc(NS(=O)(=O)c4ccc(C(=O)O)cc4)cc23)C1	0	0	-3	2
CCc1ccc(OCC(=O)NNC(=O)c2c(CC)noc2C)cc1	-11	0	5	2
CCn1nc(C)c(CN2CCC(n3nccc3NC(=O)CCCc3ccccc3)CC2)c1C	1	0	1	-28
CCC1CSC(Nc2ccc(C(=O)/C=C/c3ccc(Oc4ccccc4)cc3)cc2)=N1 (stereo not drawn)	6	-3	-5	15
COc1ccc(C(=O)NCc2ccc3c(c2)OCO3)cc1	0	0	-2	7
CC(C(=O)Nc1ccccn1)c1ccccc1 (stereo not drawn)	-3	1	2	3
O=C1c2ccccc2C(c2nnnn2Cc2ccccc2)N1CCc1c[nH]c2ccccc12 (stereo not drawn)	4	1	-2	-6
COCCCNC(=O)C[C@@H]1C[C@@]2(C(=O)OC)CC(C)(C)CC=C2N(Cc2cccc3ccccc23)C1=O	24*	.	-12	19
CCC(c1nnnn1Cc1ccc2c(c1)OCO2)N1CCN(c2ccccc2)CC1 (stereo not drawn)	15	2	-7	-2
CN1C=CC2=C(C#N)C(N)C(C#N)(C#N)[C@H](c3ccccc3)[C@H]2C1 (stereo partly drawn)	23*	2	-152	-5
C=CCn1cc(-c2cccc(Cl)c2)cc(C#N)c1=O	5	3	3	40*
O=C(NCc1ccc(Cl)cc1)C1CCC(CNS(=O)(=O)c2ccccc2)CC1 (stereo not drawn)	0	0	-1	-15
COC(=O)[C@H](CC(C)C)N1Cc2cc(OC)cc(OC)c2-c2ccccc2S1(=O)=O	-1	0	0	-3
O=C(Nc1ccccn1)C(=O)Nc1ccccn1	7	-1	6	3
Cc1cc(NC(=O)CCCN2C(=O)/C(=C/c3cccs3)SC2=S)no1	-5	-1	-3	27
COC(=O)c1cc(C)nc2c1c(C)nn2-c1ccccc1	-8	0	-3	17
COC(=O)c1ccc2nc(-c3ccc(C)cc3)c(Cc3cccc(F)c3)n2c1	-10	0	-7	41*
C(=N\n1cnnc1)/c1cccs1	2	1	-2	-5
COc1ccc(S(=O)(=O)N2CC(C(=O)O)Oc3ccccc32)cc1 (stereo not drawn)	8	0	-3	31*
NS(=O)(=O)c1ccc(CCNC(=O)CNC(=O)c2ccc(Br)o2)cc1	19*	0	3	5
COc1ccc(NC(=O)Cn2nnc(C(=O)NCCc3ccccc3)c2N)cc1	-43	0	-1	7
COc1cc(/C=N/NC(=O)C(=O)/C=C2\NC(C)(C)Cc3ccccc32)ccc1O	2	0	-6	4
C[C@@H](c1ccccc1)N1C[C@@H](COCc2ccccc2)Oc2cc(N3CC[C@@H](N(C)C)C3)ccc2S1(=O)=O	25*	0	3	9
O=C(Nc1cc(C(F)(F)F)ccc1N1CCCC1)C1CC(=O)N(Cc2ccccc2)C1 (stereo not drawn)	24*	0	-2	-7
CCOc1ccc(NS(=O)(=O)c2cc(Cl)ccc2OC)cc1	22*	7	-3	-11
SMILES	CendR NRP1 mod	hiPSC survival	MT1-MMP act inh	SKN-1 inh
COc1ccccc1NS(=O)(=O)c1cc(NC(C)=O)ccc1N1CCCCC1	6	3	3	-13
CCOC(=O)CCCC(=O)N1CCOCCOCCN(C(=O)CCCC(=O)OCC)CCOCCOCC1	-3	0	1	10
CCOC(=O)c1c(C)[nH]c(C(=O)CN(C)CC(=O)Nc2ccccc2Cl)c1C	-8	0	-3	1
COc1ccc(C2/C=C\CN3CCC[C@H]3C(=O)N2Cc2ccc(F)cc2)cc1 (stereo partly drawn)	-41	-3	-6	17
C#CCCOC(=O)N1C2=NC(C(=O)OC)=C(C(=O)OC)[C@@H]3N(C)c4ccccc4[C@]23C[C@H]1CO	26*	-2	2	8
O=C(CSc1nnc(-c2cccs2)n1Cc1ccccc1)NCc1ccc2c(c1)OCO2	24*	4	0	-14
C/C(CC(=O)Nc1ccc(Cl)c(C(F)(F)F)c1)=N\NC(=O)c1cc2ccccc2cc1O	-16	1	-8	16
O=C(CCc1nnc(CCCCc2ccccc2)o1)NCCn1cccn1	-1	4	0	-5
Cc1ccc2oc(-c3ccc(NC(=O)c4ccncc4)cc3O)nc2c1	-4	1	0	17
COc1ccc(C(=O)OCC(=O)Nc2nc3c(F)c(F)c(F)cc3s2)cc1OC	1	0	-4	6
CC(C)c1nc(SCC(=O)Nc2ccc3c(c2)OCCO3)n[nH]1	-7	-1	-2	-9
COc1ccc(C2=CC(c3ccc(F)cc3)n3nnnc3N2)cc1 (stereo not drawn)	35*	-3	-88	4
O=C(CCn1c(=O)sc2ccccc21)Nc1nccs1	14	-2	5	-10
CC(=O)NCCn1ccc2ccccc21	32*	-2	-1	-19
COc1ccc(/C(C)=N/NC(=O)CNC(=O)/C=C\c2ccccc2OC)c(OC)c1	4	0	-3	37*
O=S(=O)(c1ccccc1)N1CCN(CCc2ccccc2)CC1	6	0	4	-14
Cc1ccc(-n2[nH]c(C)c(C=Nc3ccc4[nH]c(=O)[nH]c4c3)c2=O)cc1C	9	6	3	-3
Cc1ccc(-c2csc(N/N=C/c3ccco3)n2)cc1	-6	6	-9	60*
Cc1ccc(NC(=O)N(C2CCCCC2)C(C)c2cccnc2)cc1C (stereo not drawn)	3	-1	3	0
O=C(O)c1cc(-c2cccnc2)nc2ccccc12	6	0	0	7
COc1ccc(NC(=O)/C(C#N)=C/c2ccc(Sc3nncn3C)c([N+](=O)[O-])c2)cc1	-4	0	-4	-1
COCCNC(=O)CN1CCCCCC1	26*	2	4	-1
CC(C)c1ccc(S(=O)(=O)/N=C2\C=C(NS(=O)(=O)c3ccccc3)C(=O)c3ccccc32)cc1	31*	2	2	14
Cc1ccc2cc(CN(Cc3ccco3)C(=O)c3ccco3)c3nnnn3c2c1	7	-1	-4	4
O=[N+]([O-])c1cc2c(cc1Br)-c1ccccc1C2	2	-3	2	52*
COc1ccc(CN(C(=O)c2oc3ccccc3c2C)C2CCS(=O)(=O)C2)cc1 (stereo not drawn)	1	-2	-2	36*
O=C(CN1C(=O)c2ccccc2S1(=O)=O)NCCSCc1ccccc1Cl	9	0	-2	0
CC1=C(C(=O)N2CCOCC2)CC(CC(=O)NCCc2ccccn2)C(=O)N1Cc1ccccc1 (stereo not drawn)	26*	3	4	13
O=C(Nc1cccc(C(F)(F)F)c1)OCCN1CCN(Cc2ccccc2)CCC1=O	23*	1	7	-5
